Experimental data reported in ChEMBL document CHEMBL4376862, “Synthesis and evaluation of novel chlorophyll a derivatives as potent photosensitizers for photodynamic therapy” (Eur J Med Chem, 2020).
Calls of active or inactive are those of the source. The calls are words filed in the database; no cut-off is given here.

Assays:
[1] = test system: A549; assay: Photodynamic antitumor activity against human A549 cells xenografted in BALB/c nude mouse assessed as vascular rupture at 0.3 mg/kg, iv incubated for 24 hrs followed by laser light irradiation at 120 J/cm2 measured 24 hrs post light irradiation by H and E staining based histopathological analysis; type: functional, organism-based
In short: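 Tumors from PDT-treated A549 xenograft mice (0.3 mg/kg i.v., 650 nm laser 120 J/cm2 at 24 h) excised, fixed in 4% formaldehyde in PBS, paraffin-embedded, sectioned, H&E stained.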

[2] = test system: A549; assay: Induction of apoptosis in human A549 cells assessed as necrotic cell in presence of 1J/cm2 light irradiation measured after 4 hrs by annexin V-FITC and propidium iodide staining based flow cytometric analysis (reference value: 0.00%); type: functional
In short: (§1)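 After PDT at 1 J/cm2, A549 cells collected 4 h later, stained with annexin V-FITC and propidium iodide per kit instructions; flow cytometry with at least 10,000 events per sample.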

[3] = test system: Cavia porcellus; assay: Phototoxicity in guinea pig assessed as change in back skin weight 4.5 mg/kg, iv followed by 10 mW/cm2 light irradiation for 10 mins measured after 1day of light irradiation (reference value: 72.4 +/- 3.1 mg); type: organism-based; conditions: in vivo, 24 h
[4] = test system: A549; assay: Phototoxicity in human A549 cells assessed as reduction in cell viability in presence of irradiation with laser light at 1 J/cm2 by fluorescence microscopic method relative to control; type: functional
In short: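 A549 cells were grown in F-12K with 10% FBS at 37 °C in 5% CO2. Cells were treated with photosensitizer and exposed to 650 nm laser at 0 or 1 J/cm2, with a laser-alone group. Viable cells were then stained with calcein (green) and nuclei with DAPI (blue), and imaged by fluorescence microscopy.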

[5] = test system: Mus musculus; assay: Phototoxicity in ICR mouse assessed as change in exposed neck skin 0.45 mg/kg, iv in presence of 10 mW/cm2 light irradiation for 10 mins upto 7 days measured after 1day of light irradiation by H and E staining based microscopic analysis; type: organism-based; conditions: in vivo
[6] = Drug localization in mitochondria of human A549 cells at 1 uM after 4 hrs by mito-tracker green based fluorescence microscopic method; type: ADME; conditions: a549, 4 h
In short: (§2)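 A549 cells on coverslips at 1×10^4 cells/mL exposed to […] (so in the source) photosensitizer in complete medium for 4 h, washed, fixed in 4% paraformaldehyde 20 min, then probed 30 min at 37 °C with Mito-Tracker Green, Lyso-Tracker Blue or ER-Tracker Green; fluorescence microscopy, three repeats, minimal ambient light.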

[7] = Drug uptake in BALB/c nude mouse xenografted with A549 cells assessed as drug level in kidney at 0.3 mg/kg, iv measured at 12 hrs by fluorescence assay; type: ADME, organism-based; conditions: in vivo
In short: (§3)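 A549 tumor-bearing mice dosed via tail vein (1 mg/kg in methods; 0.3 mg/kg in text) at tumors ~150–170 mm3, n = 3; whole-body imaging 0–24 h; at 6 and 12 h mice killed, heart, liver, spleen, lung, kidney, brain, tumor imaged ex vivo, excitation 420 nm, emission 650 nm.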

[8] = test system: A549; assay: Photodynamic antitumor activity against human A549 cells xenografted in BALB/c nude mouse at 0.15 mg/kg, iv followed by laser light irradiation at 120 J/cm2 measured after 14 days; type: functional, organism-based
In short: (§4)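 Male BALB/c nude mice (5–6 weeks, 14–16 g) given 2×10^6 A549 cells s.c. in 0.2 mL PBS; at 6–7 mm tumors randomized into ten groups; drug via tail vein, 650 nm diode laser 120 J/cm2 at 180 mW/cm2 24 h later; caliper volume a×b²/2, followed 14 days.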

[9] = test system: A549; assay: Induction of apoptosis in human A549 cells assessed as necrosis incubated for 4 hrs under dark condition by annexin V-FITC and propidium iodide staining based flow cytometric analysis (reference value: 0.00%); type: cell-based; conditions: a549, 4 h
[10] = test system: A549; assay: Photodynamic antitumor activity against human A549 cells xenografted in BALB/c nude mouse assessed as reduction in tumor volume at 0.3 mg/kg, iv incubated for 24 hrs followed by laser light irradiation at 120 J/cm2 measured up to 14 days; type: functional, organism-based; in short: as §4
[11] = test system: Cavia porcellus; assay: Phototoxicity in guinea pig assessed as change in right ear weight 4.5 mg/kg, iv followed by 10 mW/cm2 light irradiation for 10 mins measured after 1 day of light irradiation (reference value: 40.4 +/- 2.4 mg); type: organism-based; conditions: in vivo
[12] = test system: A549; assay: Photodynamic antitumor activity against human A549 cells xenografted in BALB/c nude mouse assessed as survival time at 0.3 mg/kg, iv incubated for 24 hrs followed by laser light irradiation at 120 J/cm2 measured up to 70 days; type: functional, organism-based
In short: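 Nude mice bearing A549 xenografts, 0.3 mg/kg drug i.v. then 650 nm laser 120 J/cm2 at 180 mW/cm2 after 24 h; survival shown as Kaplan-Meier with log-rank test, n = 5.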

[13] = test system: A549; assay: Induction of apoptosis in human A549 cells assessed as early apoptotic cell in presence of 1J/cm2 light irradiation measured after 4 hrs by annexin V-FITC and propidium iodide staining based flow cytometric analysis (reference value: 0.07%); type: functional; in short: as §1
[14] = Induction of apoptosis in human A549 cells assessed as viable cells incubated for 4 hrs under dark condition by annexin V-FITC and propidium iodide staining based flow cytometric analysis (reference value: 99.88%); type: cell-based; conditions: read-out: Activity
[15] = Therapeutic index, ratio of TC50 for human A549 cells under dark to IC50 for human A549 cells irradiated with 1 J/cm2 of 650 nanometer laser light; type: toxicity, cell-based; conditions: read-out: TI
In short: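 A549 cells (F-12K, 10% FBS, 37 °C, 5% CO2) seeded 24 h, then exposed to 0–10 photosensitizer for 24 h. Dark arm: MTT 48 h later. Light arm: 650 nm laser, 1 J/cm2 (25 mW/cm2, 40 s), then MTT. A570 viability relative to control, triplicate. Ratio = dark TC50 / irradiated IC50.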

[16] = Drug localization in endoplasmic reticulum of human A549 cells at 1 uM after 4 hrs by DiOC6(3) ER-tracker green based fluorescence microscopic method; type: ADME, subcellular; conditions: a549, 4 h; in short: as §2
[17] = test system: A549; assay: Photodynamic antitumor activity against human A549 cells xenografted in BALB/c nude mouse assessed as decrease in tumor weight at 0.3 mg/kg, iv followed by laser light irradiation at 120 J/cm2 measured after 14 days; type: functional; in short: as §4
[18] = Drug uptake in BALB/c nude mouse xenografted with A549 cells assessed as drug level in tumor tissue at 0.3 mg/kg, iv measured at 12 hrs by fluorescence assay; type: ADME, organism-based, Neoplasm; conditions: in vivo; in short: as §3
[19] = Induction of ROS generation in DMF solution assessed as ROS quantum yield at 2 uM followed by irradiation measured every 10 secs by spectrophotometric analysis; type: functional
[20] = Absorption property of compound in DMSO assessed as strong absorption wavelength at 1 x 10^-3 M by UV-spectra analysis; type: physicochemical; conditions: 1000 µM
In short: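 Stocks 1 mM in DMSO; spectra run over […] range (units as printed), 300–800 nm in 1 nm steps, room temperature, quartz cuvettes, UV-vis spectrophotometer.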

[21] = Drug uptake in BALB/c nude mouse xenografted with A549 cells assessed as drug level in tumor tissue at 0.3 mg/kg, iv measured upto 24 hrs by fluorescence assay; type: ADME, organism-based, Neoplasm; conditions: in vivo; in short: as §3

Drug uptake [6] | Drug uptake [7] | Drug uptake [16] | Drug uptake [18] | Activity [20] [nm] | Compound | Activity [1] | Activity [2] [%] | Activity [3] [mg] | Activity [4] [%] | Activity [5] | Activity [8] | Activity [9] [%] | Activity [10] | Activity [11] [mg] | Activity [12] | Activity [13] [%] | viability at 4 h [14] [%] | selectivity ratio [15] | Activity [17] [g] | Ratio [19] | further results
Active | Not Active | Active | Active | 660 to 670 | CCC1=C(C)c2cc3[nH]c(cc4nc(c5c6[nH]c(cc1n2)c(C)c6C(=O)C5)[C@@H](CCC(=O)NCC(=O)CCC(=O)O)[C@@H]4C)c(C)c3C(C)OCCO (some centres not stated) | Active | 0.7 | 74.3 | 34.15 | Non-Toxic | Active | 2.75 | Active | 41.9 | Active | 28.92 | 87.8 | 8.97 | 0.0296 | 1.35 | Drug uptake [21]: Active
Active | Not Active | Active | Active | 660 to 670 | CCCCOC(C)c1c(C)c2cc3nc(c4c5[nH]c(cc6nc(cc1[nH]2)C(C)=C6CC)c(C)c5C(=O)C4)[C@@H](CCC(=O)NCC(=O)CCC(=O)O)[C@@H]3C (some centres not stated) | Active | 10.92 | 75.2 | 30.69 | Non-Toxic | Active | 2.3 | Active | 43.6 | Active | 2.07 | 89.8 | 8.74 | 0.0138 | 1.56 | Drug uptake [21]: Active
